We go through eight compounds from paper PMC8621847 (Research in Pharmaceutical Sciences, 2021).

By IC50 is commonly meant the point on the concentration scale where inhibition reaches its midpoint.

The subject of data set [1] is HUVEC cell line. Kind of data set: MTT cytotoxicity assay, HUVEC normal cell line. The data set is classed as cell-based. The conditions noted are these: Homo sapiens, 48 h, read-out: IC50 HUVEC. The method, boiled down:
(§1)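 Cells grown in RPMI-1640 with 10% FBS and 1% penicillin/streptomycin, seeded at 5-7 × 10^4 per well, 37 °C, 5% CO2. Test compound at final 1, 4, 6, 8, 10, 40, 60, 80 and 100 μM for 48 h. MTT (5 mg/mL in PBS) added for 3 h, formazan dissolved in DMSO, absorbance read at 570 nm. Doxorubicin (20 μM) was the positive control, untreated cells set 100% viability, and medium was the blank. Triplicate, repeated on three days.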

The subject of data set [2] is MCF-7 cell line. Kind of data set: MTT cytotoxicity assay, MCF-7 cell line. In kind it is cell-based. Conditions: for improvement of cytotoxicity by hybridization, compared with VIIa and VIIb: MCF-7, fused pyrazole hybrids versus benzoxazinones VIIa and VIIb; for cytotoxic effect on MCF-7 cell line (in words): MTT assay. Summed up: as §1
On the technique in general: Tetrazolium dyes change colour on reduction, which living cells bring about.

Molecules are shown by their SMILES. Entries after “also recorded” stand apart in the source; their conditions may differ.

Take `COc1cccc2c1C(=O)c1c(O)c3c(c(O)c1C2=O)C[C@@](O)(C(=O)CO)C[C@@H]3O[C@H]1C[C@H](N)[C@H](O)[C@H](C)O1` [Doxorubicin, reference compound]: in data set [1], the IC50 is 21.17 ± 0.05 µM.

Turning to `O=C(N/C(=C/c1ccc(Cl)cc1)c1nc2ccccc2c2cc(=O)[nH]n12)c1ccccc1` [IXa, (E)-N-(2-(4-chlorophenyl)-1-(2-oxo-2,3-dihydropyrazolo[1,5-c]quinazolin-5-yl)vinyl)benzamide], the “improvement of cytotoxicity by hybridization, compared with VIIa and VIIb” value in data set [2] is reported as 3-4 times. The half-inhibitory concentration (IC50) in data set [1] came to 79 ± 3.71 µM. On to `O=C(N/C(=C/c1ccc([N+](=O)[O-])cc1)c1nc2ccccc2c2cc(=O)[nH]n12)c1ccccc1` [IXb, (E)-N-(2-(4-nitrophenyl)-1-(2-oxo-2,3-dihydropyrazolo[1,5-c]quinazolin-5-yl)vinyl) benzamide], for which the “improvement of cytotoxicity by hybridization, compared with VIIa and VIIb” value in data set [2] is on record as 3-4 times. For the same compound, in data set [1], the half-inhibitory concentration (IC50) was determined as 96.2 ± 4.66 µM.

For the compound `O=C(N/C(=C/c1ccc(Cl)cc1)c1nc2ccccc2c(=O)o1)c1ccccc1` [VIIa, (E)-N-(2-(4-chlorophenyl)-1-(4-oxo-4H-benzo[d][1,3]oxazin-2-yl)vinyl)benzamide], the half-maximal inhibitory concentration (IC50) in data set [1] was determined as 72.2 ± 1.5 µM. Take `O=C1OC(c2ccccc2)=N/C1=C\c1ccc(Cl)cc1` [Va, (Z)-4-(4-chlorobenzylidene)-2-phenyloxazol-5(4H)-one]: the “cytotoxic effect on MCF-7 cell line (in words)” value in data set [2] is “no remarkable cytotoxic effect; also recorded: no inhibitory activity”. Moreover, the half-inhibitory concentration (IC50) in data set [1] came out at 96.4 ± 2.22 µM.

Regarding `O=C1OC(c2ccccc2)=N/C1=C\c1ccc([N+](=O)[O-])cc1` [Vb, (Z)-4-(4-nitrobenzylidene)-2-phenyloxazol-5(4H)-one], the “cytotoxic effect on MCF-7 cell line (in words)” value in data set [2] is “no remarkable cytotoxic effect; also recorded: no inhibitory activity”. In data set [1], the IC50 was 93.3 ± 4.11 µM. As to `Cc1nc2ccccc2c(=O)n1N1C(=O)/C(=C/c2ccc(Cl)cc2)N=C1c1ccccc1` [XIIIa, (Z)-3-(4-(4-chlorobenzylidene)-5-oxo-2-phenyl-4,5-dihydro-1H-imidazol-1-yl)-2-methylquinazolin-4(3H)-one], the 50% inhibitory concentration (IC50) in data set [1] turned out to be 94.41 ± 0.89 µM.

Turning to `Cc1nc2ccccc2c(=O)n1N1C(=O)/C(=C/c2ccc([N+](=O)[O-])cc2)N=C1c1ccccc1` [XIIIb, (Z)-2-methyl-3-(4-(4-nitrobenzylidene)-5-oxo-2-phenyl-4,5-dihydro-1H-imidazol-1-yl) quinazolin-4(3H)-one], in data set [1], the IC50 is 81.2 ± 6.17 µM.
